Results taken from ChEMBL document CHEMBL1143070, “Catechin gallates are NADP+-competitive inhibitors of glucose-6-phosphate dehydrogenase and other enzymes that employ NADP+ as a coenzyme” (Bioorg Med Chem, 2008).
Calls of active or inactive are those of the source. The rule behind the calls is not given here.

What was measured:
[1] = molecular target: T1, Glucose-6-phosphate 1-dehydrogenase (Saccharomyces cerevisiae S288c, UniProt P11412); assay: Inhibition of yeast G6PD
T1 sequence (P11412 whole entry): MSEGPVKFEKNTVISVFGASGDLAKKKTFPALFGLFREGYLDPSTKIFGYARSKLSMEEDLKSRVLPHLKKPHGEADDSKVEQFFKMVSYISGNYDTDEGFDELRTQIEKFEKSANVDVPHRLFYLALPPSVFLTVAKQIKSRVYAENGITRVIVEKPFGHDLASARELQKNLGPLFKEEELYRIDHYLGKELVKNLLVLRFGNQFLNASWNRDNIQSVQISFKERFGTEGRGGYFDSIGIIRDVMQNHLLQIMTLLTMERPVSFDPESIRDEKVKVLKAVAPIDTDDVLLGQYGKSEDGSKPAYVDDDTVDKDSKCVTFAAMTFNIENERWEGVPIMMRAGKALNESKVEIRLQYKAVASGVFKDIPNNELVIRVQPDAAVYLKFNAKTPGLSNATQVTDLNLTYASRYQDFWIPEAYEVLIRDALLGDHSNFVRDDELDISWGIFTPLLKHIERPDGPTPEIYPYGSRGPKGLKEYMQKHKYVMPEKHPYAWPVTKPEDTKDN

3T3-L1 [2] = assay: Inhibition of G6PD-mediated NADPH production in mouse 3T3-L1 cells at above 100 umol/L; format: cell-based
How it was run: (§1)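 Fully differentiated 3T3-L1 adipocytes were lysed in NETN buffer and spun at 4 °C; supernatants were used at once. 1.0 µg protein was incubated at 30 °C with inhibitor (DMSO <0.2% v/v) in 0.1 mol/L Tris pH 7.5, 150 mmol/L NaCl, 6 mmol/L MgCl2, 0.5 mmol/L G6P, 0.5 mmol/L 6-phosphogluconate and 0.25 mmol/L NADP+. Total NADPH production was normalized to Bradford protein. Values are means of three independent experiments.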

[3] = (§2) Inhibition of G6PD-mediated NADPH production in mouse 3T3-L1 cells; format: cell-based; how it was run: as §1
[4] = Inhibition of IDH
3T3-L1 [5] = assay: Ratio of IC50 for yeast G6PD to IC50 for G6PD-mediated NADPH production in mouse 3T3-L1 cells; format: cell-based
[6] = molecular target: 6-phosphogluconate dehydrogenase, decarboxylating (Saccharomyces cerevisiae) (UniProt P38720); assay: Inhibition of 6PGD
3T3-L1 [7] = assay: as §2; format: cell-based; how it was run: as §1
Homo sapiens = assay: Plasma concentration in human at 50 mg, po; settings: in vivo

6-phosphogluconate dehydrogenase, decarboxylating (Saccharomyces cerevisiae), sequence (P38720 whole entry, looked up): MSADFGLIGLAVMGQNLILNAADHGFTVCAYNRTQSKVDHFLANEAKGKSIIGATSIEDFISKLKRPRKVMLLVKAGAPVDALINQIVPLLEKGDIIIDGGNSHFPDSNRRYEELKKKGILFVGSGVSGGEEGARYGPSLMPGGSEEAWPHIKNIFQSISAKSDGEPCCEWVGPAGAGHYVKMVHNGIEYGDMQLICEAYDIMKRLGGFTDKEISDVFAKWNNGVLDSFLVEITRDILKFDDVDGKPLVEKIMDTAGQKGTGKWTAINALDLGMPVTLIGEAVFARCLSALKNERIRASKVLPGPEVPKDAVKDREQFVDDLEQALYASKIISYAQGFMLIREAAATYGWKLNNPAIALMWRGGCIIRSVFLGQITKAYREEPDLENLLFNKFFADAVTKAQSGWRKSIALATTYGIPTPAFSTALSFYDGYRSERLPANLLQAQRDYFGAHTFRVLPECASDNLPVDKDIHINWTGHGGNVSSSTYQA

| SMILES | IC50 [1] | inhibition (3T3-L1 [2]) | IC50 [3] | IC50 [4] | Ratio IC50 (3T3-L1 [5]) | IC50 [6] | Activity (3T3-L1 [7]) | concentration (Homo sapiens) |
| --- | --- | --- | --- | --- | --- | --- | --- | --- |
| Oc1cccc(/C=N/NC(=S)N/N=C/c2cccc(O)c2O)c1O | 56.4 µM | – | – | – | – | – | – | – |
| CCOc1cccc(-c2cc(C(=O)N/N=C/c3ccccc3O)[nH]n2)c1 | 21.8 µM | – | – | – | – | – | – | – |
| C[C@]12CC[C@H](O)CC1=CC[C@@H]1[C@@H]2CC[C@]2(C)C(=O)CC[C@@H]12 | – | 40% | – | – | – | – | – | – |
| O=C(O[C@@H]1Cc2c(O)cc(O)cc2O[C@H]1c1ccc(O)c(O)c1)c1cc(O)c(O)c(O)c1 [(-)-CATECHINGALLATE] | 0.24 µM | – | 25 µM | 6.62 µM | 100 | 1.28 µM | – | – |
| Oc1cc(O)c2c(c1)O[C@@H](c1ccc(O)c(O)c1)[C@H](O)C2 [(-)-CATECHIN] | > 1000 µM | – | – | > 1000 µM | – | – | inactive | – |
| Oc1cc(O)c2c(c1)O[C@H](c1ccc(O)c(O)c1)[C@H](O)C2 [(-)-EPICATECHIN] | > 1000 µM | – | – | > 1000 µM | – | – | inactive | – |
| Oc1cc(O)c2c(c1)O[C@@H](c1cc(O)c(O)c(O)c1)[C@H](O)C2 [(-)-GALLOCATECHIN] | > 1000 µM | – | – | > 1000 µM | – | – | inactive | – |
| O=C(O[C@@H]1Cc2c(O)cc(O)cc2O[C@@H]1c1ccc(O)c(O)c1)c1cc(O)c(O)c(O)c1 [EPICATECHIN GALLATE] | 0.18 µM | – | 25 µM | 10.8 µM | 100 | 1.21 µM | – | – |
| Oc1cc(O)c2c(c1)O[C@H](c1cc(O)c(O)c(O)c1)[C@H](O)C2 [EPIGALLOCATECHIN] | > 1000 µM | – | – | > 1000 µM | – | – | inactive | – |
| O=C(O[C@@H]1Cc2c(O)cc(O)cc2O[C@@H]1c1cc(O)c(O)c(O)c1)c1cc(O)c(O)c(O)c1 [EPIGALOCATECHIN GALLATE] | 0.25 µM | – | 25 µM | 6.44 µM | 100 | 0.72 µM | – | 300 nM |
| O=C(O[C@@H]1Cc2c(O)cc(O)cc2O[C@H]1c1cc(O)c(O)c(O)c1)c1cc(O)c(O)c(O)c1 [GALLOCATECHIN GALLATE] | 0.23 µM | – | 25 µM | 2.72 µM | 100 | 1.45 µM | – | – |
